# High-throughput results deposited in PubChem by several laboratories.
# A selection: hits, their analogues and other compounds. The true share with any hit is near 1.4%.
# Tb MetRS inh: blocks T. brucei methionyl-tRNA synthetase activity | inhibition, % at 11.9 µM | purified T. brucei MetRS, ATP depletion, Kinase-Glo luminescence | hit rate 0.4% among 360,000;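 active = inhibition above a per-plate cutoff of the control wells' mean inhibition plus 3 SD, cut at about 5.5% in these data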;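 also: 0% = DMSO wells median and 100% = median of wells with control inhibitor compound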
#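 Dosing: 11.9 µM single point; system: parasite MetRS enzyme; technique: luminescence of leftover ATP; times: 15 min enzyme-compound preincubation, 2 h reaction, 10 min detection, 25 °C; replicates: each compound tested once; read-out basis: percent inhibition relative to median high and low control wells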
# Rin1-Abl PPI inh: human Rin1-Abl interaction inhibition; P00519+Q13671; hit rate 0.4% among 360,000; AID 588664; TR-FRET Rin1/Abl binding, biochemical; inhibition, % at 7.35 µM; in the data active = inhibition above about 5%, passing the limit was not always enough
# UCH37 inh: inhibitors of human deubiquitinating enzyme UCH37; Q9Y5K5; purified proteasome/UCH37, Ub-AMC cleavage fluorescence; inhibition, % (concentration not given with the values); hit rate 0.33% among 330,000;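 active = mean inhibition over replicate wells above about 20%, limit read from the data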;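 also: 0% = compound-free wells with enzyme and 100% = wells lacking proteasome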
#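 Assay system: Proteasome-bound UCH37. Buffer or medium: pH 7.4 Tris-HCl (50 mM) with ovalbumin, ATP-MgCl2, DTT. Incubation: 30 min preincubation with enzyme, 25 min cleavage at room temperature. Measured by: fluorescence, ex 355 nm, em 460 nm. Read-out basis: percent inhibition. Control set: wells without proteasome as full block, compound-free enzyme plus substrate as uninhibited.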
# ATG4B inhibitor: inhibitors of human ATG4B cysteine protease | inhibition, % at 8.33 µM | ATG4B cleavage of LC3-PLA2, NBD-HPC fluorescence, 1 h | AID 504462 | Q9Y4P1 | hit rate 0.51% among 340,000; in the data active = inhibition above about 40%
# Rin1 Abl conf: Rin1-Abl interaction inhibition confirmation | shares compounds with Rin1-Abl PPI inh | TR-FRET Rin1-Abl binding, purified proteins | inhibition, % at 7.35 µM | hit rate 49% among 1,300 | AID 602124
# GFP quench-1: quenches GFP fluorescence, counter-screen for Rin1-Abl inhibitors. shares compounds with Rin1-Abl PPI inh. inhibitors/quenchers counterscreen. inhibition, % at 6.75 µM. hit rate 8.5% among 1,300;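 also: ABL1-eGFP fusion protein alone without its partner RIN1-SBP; 0% = protein with vehicle and 100% = wells lacking protein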
# GFP quench dose: quenches GFP in dose response, Rin1-Abl counter-screen | shares compounds with Rin1-Abl PPI inh | GFP fluorescence interference/quenching counterscreen | IC50, µM | 230 tested, under 10 active; call rule not given here;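 also: ABL1-eGFP fusion protein alone without its RIN1 binding partner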
# GFP quench-2: GFP quenching artifact for Rin1-Abl inhibitor hits | shares compounds with Rin1-Abl PPI inh | GFP fluorescence quenching counterscreen, biochemical | IC50, µM | 25 tested, under 10 active; call rule not given here
# Starred values were filed as active, the others as inactive; x = not tested or not shown. Rule as the data show it, unless noted: active = inhibition above about 6.5%; inactive = the rest.
SMILES,Tb MetRS inh,Rin1-Abl PPI inh,UCH37 inh,ATG4B inhibitor,Rin1 Abl conf,GFP quench-1,others
C#CCOCCOCCOCCNc1nc(N2CCOCC2)nc(N2CCN(C(=O)[C@H](Cc3ccc(O)cc3)n3cc([C@@H](N)CC(C)C)nn3)CC2)n1,0,14*,0,-11,15*,0,
CN(CCc1ccccc1)C(=O)c1ccc(NC(=O)Cc2cccc(NC(=O)C3CCN(C(=O)C4CCCC4)CC3)c2)cc1,0,12*,0,-15,16*,0,
CCOC(=O)NC(Cc1c[nH]c2ccccc12)C(=O)NCCc1ccc(S(N)(=O)=O)cc1 (stereo not given),0,1,0,3,x,x,
C=CCn1c(SCC(=O)Nc2ccc3c(c2)OCO3)nnc1-c1ccccc1,-1,2,1,10,x,x,
Clc1ccc2c(NN=Cc3cccc(Br)c3)ccnc2c1,x,x,-1,x,x,x,
O=C(c1cc(-c2ccccc2)nc2ccccc12)N1CCc2ccccc2C1,0,3,2,33,x,x,
CCSc1nnc(NC(=O)CCc2ccccc2)s1,0,5,5,5,x,x,
CCc1ccc2n(-c3ccc(OC)cc3)c([S-])c(C(=O)Nc3cc(C)cc(C)c3)[n+]2c1,0,0,-11,0,x,x,
Cc1ccc(C2/C(=C(\O)c3ccc4c(c3)OCCO4)C(=O)C(=O)N2CC2CCCO2)cc1 (stereo not given),-1,8.5*,10,7,-5,0,
Cc1ccc(C(=O)c2nc(C(=O)NCCO)nc3ccccc23)cc1,0,0,-3,4,x,x,
CCCCCCSc1ccc([C@@H]2[C@H]3C(=O)N(C)C(=O)[C@H]3[C@]3(C(=O)OC)CCCCN23)cc1,0,10*,1,-5,-2,-1,
Cc1ccc2cc(CCNC(=O)C(=O)c3c[nH]c4ccccc34)c(=O)[nH]c2c1,0,-5,-7,-22,x,x,
CN1CCc2cccc3c2[C@@H]1Cc1ccc(O)c(O)c1-3,0,17*,-3,1,12*,13*,
CCc1nnc(NC(=O)c2c(OC)cccc2OC)s1,-1,2,-1,3,x,x,
Cc1cccc(NS(=O)(=O)c2cc(OCC(N)=O)c(C)cc2Cl)c1,-1,1,1,0,x,x,
NC(=O)C1CCN(c2nc(-c3ccc(Br)cc3)cs2)CC1,0,-1,-1,36,x,x,
O=C1/C(=C\c2ccc([N+](=O)[O-])cc2)CCc2ccccc21,-1,18*,1,9,-1,-1,
CCOC(=O)CSc1nc2cc(C(=O)N3CCC(C(N)=O)CC3)ccc2c(=O)n1-c1ccccc1,-1,9.0*,1,-4,1,-1,
CCCn1c2ccccc2c2nnc(SCc3[nH]c(=O)[nH]c3C(=O)CCCCC(=O)OCC)nc21,1,52*,4,2,56*,0,GFP quench dose=>68
CC(=O)Nc1ccc(CNc2nc(NCC3CC3)nc3ccsc23)cc1,0,7.2*,x,x,5,-1,
CCN(CC)c1cc(-c2ccccc2)ncn1,-1,7.6*,4,-1,1,-1,
C=CCC(=O)N1CCCC(C(=O)c2ccc(Cl)cc2)C1 (stereo not given),-1,6.9*,2,4,0,0,
O=C(c1c(F)cccc1F)N1CCC(n2nnc3cc(C(F)(F)F)ccc32)CC1,0,-2,3,-2,x,x,
COc1cccc2cc(-c3cc(=O)oc4ccc(OCC(C)=O)cc34)oc12,0,-3,-9,-3,x,x,
O=c1c(O)c(-c2ccc(O)c(O)c2)oc2cc(O)cc(O)c12,1,24*,5,-7,16*,4,
SMILES,Tb MetRS inh,Rin1-Abl PPI inh,UCH37 inh,ATG4B inhibitor,Rin1 Abl conf,GFP quench-1,others
Cc1ccc(CC(=O)N2CCC(c3nc4c(nnn4Cc4ccccc4)c(=O)[nH]3)CC2)cc1,-1,8.8*,5,-6,7.1*,-1,
O=c1cc(-c2ccc(O)c(O)c2)oc2cc(O)c([C@@H]3O[C@H](CO)[C@@H](O)[C@H](O)[C@H]3O)c(O)c12,1,22*,5,-1,28*,10*,
COCCn1c(SCC(=O)Nc2ccc3c(c2)OCCO3)nc2ccccc2c1=O,0,7.0*,x,x,-1,-1,
COC(=O)c1cc(O)c(O)c(O)c1,0,18*,4,-8,17*,4,
O=C(NCCC1=CCCCC1)C1CCCN(S(=O)(=O)c2cccc3cccnc23)C1 (stereo not given),-2,3,5,-1,x,x,
COc1ccc(CN(C)CCCn2ccc(NC(=O)OCc3ccccc3)nc2=O)cc1OC,0,15*,x,x,22*,-3,GFP quench dose=>68
CCc1cccc(NC(=O)CCc2nc3sc4c(c3c(=O)[nH]2)CCCC4)c1,0,5,4,-2,x,x,
O=S(=O)(c1ccc2c(c1)oc1ccccc12)N1CCOCC1,-3,8.5*,1,-5,-1,1,
O=Cc1ccc(-n2cccn2)cc1,-1,0,1,5,x,x,
CC(C)(C)c1nnc(NS(C)(=O)=O)s1,-2,9.9*,2,6,1,1,
CCOC(=O)c1c(C)nc2cc(C)ccn12,-1,4,-2,-2,x,x,
O=c1cc(OCc2ccccc2)cc[nH]1,0,96*,1,-2,99*,1,GFP quench dose=>67;GFP quench-2=>68
COc1cccc(NC(=O)CN(C)C(=O)c2ccc(-n3cncn3)c([N+](=O)[O-])c2)c1,1,2,0,7,x,x,
Cc1ccc(Nc2nc(N)nc(CSc3nnc(-c4ccncc4)o3)n2)cc1,0,9.6*,2,-16,10*,0,
O=C(Nc1cccnc1Cl)c1ccc2c(Cl)c3c(nc2c1)CCC3,-1,-3,1,6,x,x,
O=C1CC(Nc2cc(=O)[nH]c(=O)[nH]2)C(=O)N1c1ccccc1Cl (stereo not given),0,1,2,-2,x,x,
CC(/C=C/c1ccccc1)NC(N)=O (stereo not given),0,2,4,-3,x,x,
COC(=O)c1c(C)nc(C)c2c(=O)oc3ccccc3c12,-1,15*,0,-8,38*,-1,GFP quench dose=>68
